Published values collected from several papers.
Lines come from different studies, so protocols differ.
MET: Hepatocyte growth factor receptor (MET, Homo sapiens, UniProt P08581)
MET Y1235D: Hepatocyte growth factor receptor (MET, Homo sapiens, UniProt P08581, Y1235D)
MET M1250T: Hepatocyte growth factor receptor (MET, Homo sapiens, UniProt P08581, M1250T)
MET D1228H: Hepatocyte growth factor receptor (MET, Homo sapiens, UniProt P08581, D1228H)

With `CC(=O)Nc1c(C(C)=O)c(=O)n(C)c2nc(-c3ccc(Cl)cc3Cl)c(-c3ccc(Cl)cc3)cc12` the remaining binding was 100% (MET; cell-free assay; competition with immobilised ligand; 1 µM).
`O=C1Nc2ccc(Cl)cc2C1=Cc1cc(Cl)c(O)c(Cl)c1` gave a remaining signal of 96.4% (MET; cell-free assay; 0.5 µM).
For `CC(C)(C)c1nc(-c2cccc(NS(=O)(=O)c3c(F)cccc3F)c2F)c(-c2ccnc(N)n2)s1`, the remaining activity was 89% (MET; enzyme activity; inhibitor; radiometric; 1 µM).
With `O=C(O)c1cc(-c2ccc(C3CCNCC3)cc2)c2ccc(-c3ccc(C(F)(F)F)cc3)cc2c1` the remaining binding was 100% (MET Y1235D; cell-free assay; competition with immobilised ligand; 1 µM).
`Oc1ccc(-c2nc(-c3ccncc3)c(-c3ccc(F)cc3)[nH]2)cc1` gave a remaining signal of 94.4% (MET; cell-free assay; 0.5 µM).
With `Cc1cnn2ncc(-c3ccnc(N(C)C)n3)c2c1` the remaining binding was 87% (MET Y1235D; binding; 1 µM).
`Nc1ncnc2occ(-c3ccc(NC(=O)Nc4cc(C(F)(F)F)ccc4F)cc3)c12` has a remaining signal of 1.6% (MET Y1235D; cell-free assay; 20 µM).
For `N[C@H]1CCN(c2nccc(-c3cnn4ncccc34)n2)C1`, the remaining binding was 100% (MET Y1235D; binding; 1 µM).
`CC/C(=N\NC(=O)NCc1cccc(O)c1)c1ccc(O)c(C)c1O` has an inhibition of 0.7% (MET Y1235D; enzyme activity; inhibitor; 0.1 µM).
With `O=C(NC[C@@H]1[C@H]2CN(C(=O)OCc3cc(C(F)(F)F)cc(C(F)(F)F)c3)C[C@@H]12)c1ccc2[nH]nnc2c1` the remaining binding was 100% (MET M1250T; cell-free assay; competition with immobilised ligand; 1 µM).
The remaining signal of `N#CCCc1ccc2c(c1)-c1[nH]c3ccc([N+](=O)[O-])cc3c1CC(=O)N2` is reported as 119% (MET; cell-free assay; 0.5 µM).
For `CC(C)CC(=O)N1CCc2nc(-c3ccc(Br)cc3)nc(N(C)Cc3ccccc3)c2C1`, the remaining binding was 100% (MET Y1235D; cell-free assay; competition with immobilised ligand; 0.1 µM).
The remaining signal of `Cc1ccc(C(=O)Nc2ccc(CN3CCN(C)CC3)c(C(F)(F)F)c2)cc1C#Cc1cnc2cccnn12` is reported as 92% (MET; cell-free assay; 23.5 nM).
`Cc1cnc(NC2CCOCC2)nc1-n1cnc(C(=O)NC(CN)c2cc(F)cc(Cl)c2)c1` (centres unmarked) has a remaining activity of 98% (MET D1228H; enzyme activity; inhibitor; radiometric; 1 µM).
`COc1cc(Cl)c(C(=O)N[C@@H](CN[C@H]2CC[C@@H](N)CC2)Cc2ccc(C#N)cc2)cc1-c1ccc(CN[C@H](C)c2ccc(C)cc2)o1` gave a remaining activity of 63% (MET; enzyme activity; inhibitor; 1 µM).
For `COc1ccnn2ncc(-c3ccnc(N(C)C)n3)c12`, the remaining binding was 100% (MET M1250T; binding; 1 µM).
For `O=C(Nc1cnn(-c2csc(C(=O)NC3COC3)c2)c1)Nc1ccccc1Cl`, the remaining activity was 102% (MET; enzyme activity; inhibitor; 5 µM).
`c1cnn2ncc(-c3ccnc(N4CCC45COC5)n3)c2c1` gave a remaining binding of 80% (MET Y1235D; binding; 1 µM).
With `Cc1ccc(NC(=O)c2ccc(C)c(C(F)(F)F)c2)cc1C#Cc1nn(C2CCC(O)CC2)c2ncnc(N)c12` (centres unmarked) the remaining signal was 124% (MET D1228H; cell-free assay; 10 µM).
With `O=C(N[C@H]1CCCCC/C=C\C2C[C@@]2(C(=O)O)NC(=O)[C@@H]2C[C@@H](Oc3ccncc3)CN2C1=O)OC1CCCC1` (some centres unmarked) the remaining binding was 92% (MET M1250T; cell-free assay; competition with immobilised ligand; 1 µM).
With `CN(C)c1ncc(F)c(-c2cnn3ncccc23)n1` the remaining binding was 100% (MET M1250T; binding; 1 µM).
`CO[C@@H](C)c1c(Nc2ccc([C@H](N(C)C(=O)C3CCS(=O)(=O)CC3)C(F)(F)F)cc2)cnc2cc(Cl)nn12` gave a remaining binding of 100% (MET Y1235D; cell-free assay; competition with immobilised ligand; 1 µM).
The remaining binding of `CN(CCCC(F)(F)F)c1nccc(-c2cnn3ncccc23)n1` is reported as 100% (MET; binding; 1 µM).
With `CN1CCN(c2cnc3c(C4CCN(C(=O)c5ccc(OC(F)(F)F)cc5N)CC4)ncnc3c2)CC1` the remaining binding was 100% (MET M1250T; cell-free assay; competition with immobilised ligand; 1 µM).
`C[C@H]1CCN(c2nccc(-c3cnn4ncccc34)n2)C1` has a remaining binding of 50% (MET M1250T; binding; 1 µM).
`COc1cc2ncnc(Nc3ccc(F)c(Cl)c3)c2cc1OCCCN1CCOCC1` has a remaining signal of 92.4% (MET; cell-free assay; 0.5 µM).
For `Cc1c(NC(=O)c2cc(C(N)=O)nc3cc(F)ccc23)c(C(F)(F)F)nn1Cc1ccc(C(C)(C)C)cc1`, the remaining binding was 84% (MET Y1235D; cell-free assay; competition with immobilised ligand; 1 µM).
For `CNC(=O)c1cc2c(Oc3ccc(NC(=O)C4(C(=O)Nc5ccc(F)cc5)CC4)cc3)ccnc2cc1OC`, the inhibition was 100% (Hepatocyte growth factor receptor (MET, Homo sapiens, UniProt P08581, Y1230D); enzyme activity; inhibitor; radiometric; 1 µM).
`Cc1cc(NC(=O)c2cccc3cc(-c4cccc5[nH]nc(N)c45)ccc23)ccc1F` has an activity vs control of 104% (MET; enzyme activity; inhibitor; 0.1 µM).
